We go through 2 molecules from ChEMBL document CHEMBL1909618, “Non-steroidal dissociated glucocorticoid agonists: indoles as A-ring mimetics and function-regulating pharmacophores” (Bioorg Med Chem Lett, 2011).

The target in assay [1] is T1, Glucocorticoid receptor (Homo sapiens, UniProt P04150).
T1 sequence (P04150 whole entry): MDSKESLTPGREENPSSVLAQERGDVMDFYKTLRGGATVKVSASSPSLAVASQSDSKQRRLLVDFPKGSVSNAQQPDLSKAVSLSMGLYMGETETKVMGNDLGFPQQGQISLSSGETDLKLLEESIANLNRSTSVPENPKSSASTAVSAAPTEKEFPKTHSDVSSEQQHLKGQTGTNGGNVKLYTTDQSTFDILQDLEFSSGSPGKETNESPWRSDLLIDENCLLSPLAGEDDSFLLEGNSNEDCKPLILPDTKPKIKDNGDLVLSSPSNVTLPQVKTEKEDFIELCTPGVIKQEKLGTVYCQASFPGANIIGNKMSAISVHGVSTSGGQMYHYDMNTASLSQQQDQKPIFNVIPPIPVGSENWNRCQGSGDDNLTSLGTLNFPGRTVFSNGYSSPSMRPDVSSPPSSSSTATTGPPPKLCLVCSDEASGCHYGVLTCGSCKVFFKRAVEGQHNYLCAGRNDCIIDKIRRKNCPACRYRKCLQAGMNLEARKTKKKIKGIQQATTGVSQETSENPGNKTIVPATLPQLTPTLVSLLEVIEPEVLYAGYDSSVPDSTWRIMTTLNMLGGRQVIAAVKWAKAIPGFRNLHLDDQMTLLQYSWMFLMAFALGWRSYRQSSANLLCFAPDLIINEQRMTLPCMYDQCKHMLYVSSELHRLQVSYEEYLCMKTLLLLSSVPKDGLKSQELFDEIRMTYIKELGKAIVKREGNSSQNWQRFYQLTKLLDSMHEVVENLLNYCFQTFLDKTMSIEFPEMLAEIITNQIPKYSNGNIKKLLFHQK
The experiment in a line: Agonist activity at glucocorticoid receptor in HFF assessed as inhibition of IL1-induced IL-6 production after 18 to 24 hrs. It is filed as functional.

Assay [2] has as its target T2, Mineralocorticoid receptor (Homo sapiens, UniProt P08235).
T2 sequence (P08235 whole entry): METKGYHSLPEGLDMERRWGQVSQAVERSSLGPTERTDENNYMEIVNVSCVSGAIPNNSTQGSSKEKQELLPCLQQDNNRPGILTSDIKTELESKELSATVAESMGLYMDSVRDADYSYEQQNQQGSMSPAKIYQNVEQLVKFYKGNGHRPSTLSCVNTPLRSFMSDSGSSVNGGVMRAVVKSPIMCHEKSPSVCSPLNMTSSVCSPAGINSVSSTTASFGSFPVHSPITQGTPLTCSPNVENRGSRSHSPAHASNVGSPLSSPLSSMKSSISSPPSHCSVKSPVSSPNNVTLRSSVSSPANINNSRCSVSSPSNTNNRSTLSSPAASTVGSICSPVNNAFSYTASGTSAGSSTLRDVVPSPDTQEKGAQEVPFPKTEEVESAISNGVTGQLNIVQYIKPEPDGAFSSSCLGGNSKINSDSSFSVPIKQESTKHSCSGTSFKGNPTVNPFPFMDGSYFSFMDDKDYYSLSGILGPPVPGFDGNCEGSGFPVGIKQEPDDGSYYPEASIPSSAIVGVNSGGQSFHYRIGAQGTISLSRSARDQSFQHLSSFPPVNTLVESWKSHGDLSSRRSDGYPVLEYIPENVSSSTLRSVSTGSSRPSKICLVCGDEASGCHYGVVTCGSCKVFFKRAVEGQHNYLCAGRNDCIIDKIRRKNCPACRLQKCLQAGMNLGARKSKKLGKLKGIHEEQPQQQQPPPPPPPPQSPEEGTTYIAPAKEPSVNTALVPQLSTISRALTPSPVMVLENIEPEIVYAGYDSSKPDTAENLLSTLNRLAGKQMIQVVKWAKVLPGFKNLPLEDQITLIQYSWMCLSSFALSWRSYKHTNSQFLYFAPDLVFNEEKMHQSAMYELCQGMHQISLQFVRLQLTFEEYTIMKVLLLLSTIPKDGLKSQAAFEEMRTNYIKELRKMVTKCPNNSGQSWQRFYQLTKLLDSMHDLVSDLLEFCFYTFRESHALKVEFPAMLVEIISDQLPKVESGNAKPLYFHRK
The experiment in a line: Displacement of tetramethylrhodamine-labeled Dexamethasone from human recombinant mineralocorticoid receptor expressed in baculovirus infected insect cells by fluorescence polarization assay. An outline of the steps: (§1)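 Fluorescence polarization competition assays with recombinant human receptors in lysates of baculovirus-infected insect cells. Reactions contained 1% DMSO and ran 1 h at room temperature.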
(In fluorescence polarisation assays a small probe gives low polarisation when free and higher when bound to something large.)

In another assay the target is T3, Progesterone receptor (Homo sapiens, UniProt P06401).
T3 sequence (P06401 whole entry): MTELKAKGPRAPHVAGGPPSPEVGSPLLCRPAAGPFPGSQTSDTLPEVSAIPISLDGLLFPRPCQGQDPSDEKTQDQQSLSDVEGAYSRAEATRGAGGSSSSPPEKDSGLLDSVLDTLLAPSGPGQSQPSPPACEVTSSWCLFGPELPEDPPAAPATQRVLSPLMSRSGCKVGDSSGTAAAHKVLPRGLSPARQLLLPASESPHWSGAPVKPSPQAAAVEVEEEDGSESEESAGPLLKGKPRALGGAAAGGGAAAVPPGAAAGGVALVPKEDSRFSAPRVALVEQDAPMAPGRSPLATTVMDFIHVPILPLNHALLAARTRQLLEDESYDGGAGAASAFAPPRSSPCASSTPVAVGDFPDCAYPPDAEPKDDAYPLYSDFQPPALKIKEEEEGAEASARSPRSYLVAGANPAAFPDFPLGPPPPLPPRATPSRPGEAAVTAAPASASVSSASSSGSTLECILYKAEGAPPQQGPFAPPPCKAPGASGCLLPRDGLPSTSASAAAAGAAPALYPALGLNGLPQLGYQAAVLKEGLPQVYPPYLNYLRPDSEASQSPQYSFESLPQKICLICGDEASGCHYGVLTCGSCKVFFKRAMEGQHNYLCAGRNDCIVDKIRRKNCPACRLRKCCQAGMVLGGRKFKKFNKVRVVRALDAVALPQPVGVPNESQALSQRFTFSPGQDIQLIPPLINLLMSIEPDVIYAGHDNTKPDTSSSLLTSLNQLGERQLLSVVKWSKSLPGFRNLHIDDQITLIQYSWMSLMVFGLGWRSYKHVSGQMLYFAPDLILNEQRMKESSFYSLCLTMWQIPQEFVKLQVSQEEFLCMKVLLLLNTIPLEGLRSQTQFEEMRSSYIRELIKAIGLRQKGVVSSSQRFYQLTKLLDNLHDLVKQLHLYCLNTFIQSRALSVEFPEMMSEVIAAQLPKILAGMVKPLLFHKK
The experiment in a line: Displacement of tetramethylrhodamine-labeled RU-486 from human recombinant progesterone receptor expressed in baculovirus infected insect cells by fluorescence polarization assay. In outline: as §1

The target of assay [3] is T1, Glucocorticoid receptor. The experiment in a line: Displacement of tetramethylrhodamine-labeled Dexamethasone from human recombinant glucocorticoid receptor expressed in baculovirus infected insect cells by fluorescence polarization assay.
Assay [4] has as its target T4, Glucocorticoid receptor (Homo sapiens) (UniProt P04150).
T4 sequence (whole entry): T1 sequence (P04150 whole entry)
The experiment in a line: Transactivation activity of glucocorticoid receptor in HFF assessed as induction of aromatase activity by measuring beta-estradiol activity after 18 to 24 hrs by ELISA relative to Dexamethasone. In general terms: ELISA stands for enzyme-linked immunosorbent assay.

In the case of `CC(C)(C[C@@](O)(Cc1cc2ccc(C#N)cc2[nH]1)C(F)(F)F)c1cc(S(C)(=O)=O)cc2c1OCC2`, the IC50 (commonly the concentration at which inhibition is half-maximal) on Glucocorticoid receptor [1] came to 28 nM; in assay [2] it was 230 nM; on Progesterone receptor, 745 nM; on Glucocorticoid receptor [3] it was 2 nM. Also, in assay [4], the Efficacy came to 74%.
In the case of `COc1ccc(F)cc1C(C)(C)C[C@@](O)(Cc1cc2ccccc2[nH]1)C(F)(F)F`, the IC50 at Glucocorticoid receptor [1] is 6 nM; in assay [2] it was 190 nM; on Progesterone receptor, 207 nM; on Glucocorticoid receptor [3] it was 10 nM. Further, the Efficacy in assay [4] amounted to 98%.
